Measured values published in ChEMBL document CHEMBL4689842, “EUbOPEN Chemogenomics Library wave 1” (2021).

System: Fibroblast
Assay: Multiplex assay against human fibroblast
Type: toxicity, cell-based
In short: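 Cells stained live at seeding with Hoechst33342, BioTracker Green Microtubule Cytoskeleton Dye, MitoTracker Red and Annexin V Alexa Fluor 680 were imaged on a CQ1 microscope at 37°C and 5% CO2 after compound addition. Their classification by CellPathfinder machine-learning gating ran from Hoechst high-intensity objects versus normal cells, to healthy, pyknosed or fragmented nuclei among normal cells, to mitotic or apoptotic among pyknosed cells. Tubulin, mitochondrial-mass and membrane-permeability phenotypes are per cents of healthy-nucleus cells.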

[1] = 12 h, 1 µM, compound concentration 1 uM, replicate 1
[2] = 12 h, 1 µM, compound concentration 1 uM, replicate 2
[3] = 12 h, 10 µM, compound concentration 10 uM, replicate 1
[4] = 12 h, 10 µM, compound concentration 10 uM, replicate 2
[5] = 24 h, 1 µM, compound concentration 1 uM, replicate 1
[6] = 24 h, 1 µM, compound concentration 1 uM, replicate 2
[7] = 24 h, 10 µM, compound concentration 10 uM, replicate 1
[8] = 24 h, 10 µM, compound concentration 10 uM, replicate 2
[9] = 48 h, 1 µM, compound concentration 1 uM, replicate 1
[10] = 48 h, 1 µM, compound concentration 1 uM, replicate 2
[11] = 48 h, 10 µM, compound concentration 10 uM, replicate 1
[12] = 48 h, 10 µM, compound concentration 10 uM, replicate 2

## O=C1N/C(=N/c2ccccc2F)S/C1=C\c1ccc(C(=O)O)cc1
[1]
  Population Apoptotic (%): 68%
  Population Fragmented Nuclei (%): 29%
  Population Healthy Nuclei (%): 37%
  Population Hoechst High Intensity Objects (%): 13%
  Population Membrane Permeable-Phenotype (%): 27%
  Population Mitochondria Different-Phenotype (%): 2%
  Population Mitotic Cells (%): 31%
  Population Normal (%): 86%
  Population Pyknosed Nuclei (%): 32%
  Population Tubulin-Different-Phenotype (%): 19%
  Total Cell Count: 112
[2]
  Population Apoptotic (%): 0%
  Population Fragmented Nuclei (%): 3%
  Population Healthy Nuclei (%): 92%
  Population Hoechst High Intensity Objects (%): 8%
  Population Membrane Permeable-Phenotype (%): 6%
  Population Mitochondria Different-Phenotype (%): 16%
  Population Mitotic Cells (%): 100%
  Population Normal (%): 91%
  Population Pyknosed Nuclei (%): 3%
  Population Tubulin-Different-Phenotype (%): 24%
  Total Cell Count: 66
[3]
  Population Apoptotic (%): 67%
  Population Fragmented Nuclei (%): 29%
  Population Healthy Nuclei (%): 51%
  Population Hoechst High Intensity Objects (%): 60%
  Population Membrane Permeable-Phenotype (%): 36%
  Population Mitochondria Different-Phenotype (%): 6%
  Population Mitotic Cells (%): 32%
  Population Normal (%): 39%
  Population Pyknosed Nuclei (%): 19%
  Population Tubulin-Different-Phenotype (%): 51%
  Total Cell Count: 406
[4]
  Population Apoptotic (%): 44%
  Population Fragmented Nuclei (%): 4%
  Population Healthy Nuclei (%): 81%
  Population Hoechst High Intensity Objects (%): 8%
  Population Membrane Permeable-Phenotype (%): 1%
  Population Mitochondria Different-Phenotype (%): 9%
  Population Mitotic Cells (%): 55%
  Population Normal (%): 91%
  Population Pyknosed Nuclei (%): 14%
  Population Tubulin-Different-Phenotype (%): 9%
  Total Cell Count: 59
[5]
  Population Apoptotic (%): 55%
  Population Fragmented Nuclei (%): 26%
  Population Healthy Nuclei (%): 47%
  Population Hoechst High Intensity Objects (%): 14%
  Population Membrane Permeable-Phenotype (%): 36%
  Population Mitochondria Different-Phenotype (%): 5%
  Population Mitotic Cells (%): 45%
  Population Normal (%): 85%
  Population Pyknosed Nuclei (%): 26%
  Population Tubulin-Different-Phenotype (%): 41%
  Total Cell Count: 89
[6]
  Population Apoptotic (%): 0%
  Population Fragmented Nuclei (%): 7%
  Population Healthy Nuclei (%): 85%
  Population Hoechst High Intensity Objects (%): 5%
  Population Membrane Permeable-Phenotype (%): 5%
  Population Mitochondria Different-Phenotype (%): 10%
  Population Mitotic Cells (%): 100%
  Population Normal (%): 94%
  Population Pyknosed Nuclei (%): 7%
  Population Tubulin-Different-Phenotype (%): 23%
  Total Cell Count: 69
[7]
  Population Apoptotic (%): 65%
  Population Fragmented Nuclei (%): 18%
  Population Healthy Nuclei (%): 63%
  Population Hoechst High Intensity Objects (%): 20%
  Population Membrane Permeable-Phenotype (%): 29%
  Population Mitochondria Different-Phenotype (%): 5%
  Population Mitotic Cells (%): 34%
  Population Normal (%): 79%
  Population Pyknosed Nuclei (%): 18%
  Population Tubulin-Different-Phenotype (%): 33%
  Total Cell Count: 181
[8]
  Population Apoptotic (%): 60%
  Population Fragmented Nuclei (%): 5%
  Population Healthy Nuclei (%): 88%
  Population Hoechst High Intensity Objects (%): 5%
  Population Membrane Permeable-Phenotype (%): 2%
  Population Mitochondria Different-Phenotype (%): 6%
  Population Mitotic Cells (%): 40%
  Population Normal (%): 94%
  Population Pyknosed Nuclei (%): 5%
  Population Tubulin-Different-Phenotype (%): 16%
  Total Cell Count: 73
[9]
  Population Apoptotic (%): 52%
  Population Fragmented Nuclei (%): 35%
  Population Healthy Nuclei (%): 46%
  Population Hoechst High Intensity Objects (%): 19%
  Population Membrane Permeable-Phenotype (%): 20%
  Population Mitochondria Different-Phenotype (%): 0%
  Population Mitotic Cells (%): 47%
  Population Normal (%): 80%
  Population Pyknosed Nuclei (%): 17%
  Population Tubulin-Different-Phenotype (%): 20%
  Total Cell Count: 118
[10]
  Population Apoptotic (%): 50%
  Population Fragmented Nuclei (%): 26%
  Population Healthy Nuclei (%): 71%
  Population Hoechst High Intensity Objects (%): 30%
  Population Membrane Permeable-Phenotype (%): 18%
  Population Mitochondria Different-Phenotype (%): 3%
  Population Mitotic Cells (%): 50%
  Population Normal (%): 69%
  Population Pyknosed Nuclei (%): 1%
  Population Tubulin-Different-Phenotype (%): 33%
  Total Cell Count: 161
[11]
  Population Apoptotic (%): 53%
  Population Fragmented Nuclei (%): 43%
  Population Healthy Nuclei (%): 47%
  Population Hoechst High Intensity Objects (%): 56%
  Population Membrane Permeable-Phenotype (%): 29%
  Population Mitochondria Different-Phenotype (%): 2%
  Population Mitotic Cells (%): 46%
  Population Normal (%): 43%
  Population Pyknosed Nuclei (%): 9%
  Population Tubulin-Different-Phenotype (%): 36%
  Total Cell Count: 370
[12]
  Population Apoptotic (%): 40%
  Population Fragmented Nuclei (%): 23%
  Population Healthy Nuclei (%): 69%
  Population Hoechst High Intensity Objects (%): 15%
  Population Membrane Permeable-Phenotype (%): 16%
  Population Mitochondria Different-Phenotype (%): 0%
  Population Mitotic Cells (%): 60%
  Population Normal (%): 84%
  Population Pyknosed Nuclei (%): 6%
  Population Tubulin-Different-Phenotype (%): 18%
  Total Cell Count: 90

## CNc1cc(Oc2cc(C(=O)Nc3cc(N4CCN(C)CC4)cc(C(F)(F)F)c3)ccc2C)ncn1
[1]
  Population Apoptotic (%): 61%
  Population Fragmented Nuclei (%): 31%
  Population Healthy Nuclei (%): 39%
  Population Hoechst High Intensity Objects (%): 9%
  Population Membrane Permeable-Phenotype (%): 25%
  Population Mitochondria Different-Phenotype (%): 17%
  Population Mitotic Cells (%): 38%
  Population Normal (%): 90%
  Population Pyknosed Nuclei (%): 29%
  Population Tubulin-Different-Phenotype (%): 53%
  Total Cell Count: 147
[2]
  Population Apoptotic (%): 54%
  Population Fragmented Nuclei (%): 10%
  Population Healthy Nuclei (%): 73%
  Population Hoechst High Intensity Objects (%): 2%
  Population Membrane Permeable-Phenotype (%): 10%
  Population Mitochondria Different-Phenotype (%): 60%
  Population Mitotic Cells (%): 45%
  Population Normal (%): 97%
  Population Pyknosed Nuclei (%): 16%
  Population Tubulin-Different-Phenotype (%): 52%
  Total Cell Count: 56
[3]
  Population Apoptotic (%): 54%
  Population Fragmented Nuclei (%): 27%
  Population Healthy Nuclei (%): 26%
  Population Hoechst High Intensity Objects (%): 18%
  Population Membrane Permeable-Phenotype (%): 37%
  Population Mitochondria Different-Phenotype (%): 45%
  Population Mitotic Cells (%): 45%
  Population Normal (%): 81%
  Population Pyknosed Nuclei (%): 46%
  Population Tubulin-Different-Phenotype (%): 65%
  Total Cell Count: 186
[4]
  Population Apoptotic (%): 73%
  Population Fragmented Nuclei (%): 24%
  Population Healthy Nuclei (%): 13%
  Population Hoechst High Intensity Objects (%): 33%
  Population Membrane Permeable-Phenotype (%): 58%
  Population Mitochondria Different-Phenotype (%): 66%
  Population Mitotic Cells (%): 26%
  Population Normal (%): 66%
  Population Pyknosed Nuclei (%): 61%
  Population Tubulin-Different-Phenotype (%): 66%
  Total Cell Count: 70
[5]
  Population Apoptotic (%): 61%
  Population Fragmented Nuclei (%): 30%
  Population Healthy Nuclei (%): 38%
  Population Hoechst High Intensity Objects (%): 11%
  Population Membrane Permeable-Phenotype (%): 16%
  Population Mitochondria Different-Phenotype (%): 10%
  Population Mitotic Cells (%): 38%
  Population Normal (%): 88%
  Population Pyknosed Nuclei (%): 30%
  Population Tubulin-Different-Phenotype (%): 71%
  Total Cell Count: 163
[6]
  Population Apoptotic (%): 50%
  Population Fragmented Nuclei (%): 16%
  Population Healthy Nuclei (%): 63%
  Population Hoechst High Intensity Objects (%): 6%
  Population Membrane Permeable-Phenotype (%): 13%
  Population Mitochondria Different-Phenotype (%): 68%
  Population Mitotic Cells (%): 50%
  Population Normal (%): 93%
  Population Pyknosed Nuclei (%): 19%
  Population Tubulin-Different-Phenotype (%): 51%
  Total Cell Count: 58
[7]
  Population Apoptotic (%): 80%
  Population Fragmented Nuclei (%): 34%
  Population Healthy Nuclei (%): 19%
  Population Hoechst High Intensity Objects (%): 18%
  Population Membrane Permeable-Phenotype (%): 15%
  Population Mitochondria Different-Phenotype (%): 57%
  Population Mitotic Cells (%): 19%
  Population Normal (%): 81%
  Population Pyknosed Nuclei (%): 45%
  Population Tubulin-Different-Phenotype (%): 76%
  Total Cell Count: 163
[8]
  Population Apoptotic (%): 76%
  Population Fragmented Nuclei (%): 16%
  Population Healthy Nuclei (%): 23%
  Population Hoechst High Intensity Objects (%): 48%
  Population Membrane Permeable-Phenotype (%): 80%
  Population Mitochondria Different-Phenotype (%): 80%
  Population Mitotic Cells (%): 23%
  Population Normal (%): 51%
  Population Pyknosed Nuclei (%): 60%
  Population Tubulin-Different-Phenotype (%): 80%
  Total Cell Count: 76
[9]
  Population Apoptotic (%): 84%
  Population Fragmented Nuclei (%): 37%
  Population Healthy Nuclei (%): 43%
  Population Hoechst High Intensity Objects (%): 15%
  Population Membrane Permeable-Phenotype (%): 12%
  Population Mitochondria Different-Phenotype (%): 10%
  Population Mitotic Cells (%): 16%
  Population Normal (%): 84%
  Population Pyknosed Nuclei (%): 19%
  Population Tubulin-Different-Phenotype (%): 65%
  Total Cell Count: 150
[10]
  Population Apoptotic (%): 60%
  Population Fragmented Nuclei (%): 43%
  Population Healthy Nuclei (%): 52%
  Population Hoechst High Intensity Objects (%): 23%
  Population Mitochondria Different-Phenotype (%): 3%
  Population Mitotic Cells (%): 40%
  Population Normal (%): 76%
  Population Pyknosed Nuclei (%): 4%
  Population Tubulin-Different-Phenotype (%): 49%
  Total Cell Count: 158
[11]
  Population Apoptotic (%): 75%
  Population Fragmented Nuclei (%): 59%
  Population Healthy Nuclei (%): 10%
  Population Hoechst High Intensity Objects (%): 30%
  Population Membrane Permeable-Phenotype (%): 36%
  Population Mitochondria Different-Phenotype (%): 54%
  Population Mitotic Cells (%): 24%
  Population Normal (%): 69%
  Population Pyknosed Nuclei (%): 30%
  Population Tubulin-Different-Phenotype (%): 72%
  Total Cell Count: 155
[12]
  Population Apoptotic (%): 100%
  Population Fragmented Nuclei (%): 84%
  Population Healthy Nuclei (%): 11%
  Population Hoechst High Intensity Objects (%): 34%
  Population Membrane Permeable-Phenotype (%): 20%
  Population Mitochondria Different-Phenotype (%): 80%
  Population Mitotic Cells (%): 0%
  Population Normal (%): 65%
  Population Pyknosed Nuclei (%): 4%
  Population Tubulin-Different-Phenotype (%): 80%
  Total Cell Count: 67
